pKi: −log10 of the molar value. Non-standard residues stand in square brackets, D forms with d. Residues, ends and D or L forms follow the SMILES beside them. 2Nal = N[C@@H](Cc1ccc2ccccc2c1)C(=O)O; Arg(Me) = CNC(=N)NCCC[C@H](N)C(=O)O; azaGly = NNC(=O)O
Columns and labels:
KiSS-1 receptor [1] = target: T1, KiSS-1 receptor (Homo sapiens, UniProt Q969F8); test: Agonist activity at recombinant human KISS1R expressed in CHO cells assessed as intracellular calcium mobilization incubated for 30 mins at 37 degC and 30 mins at room temperature by Fluo-4 NW staining-based FLIPR assay relative to Metastin (45 to 54); format: functional, cell-based
T1 sequence (Q969F8 whole entry): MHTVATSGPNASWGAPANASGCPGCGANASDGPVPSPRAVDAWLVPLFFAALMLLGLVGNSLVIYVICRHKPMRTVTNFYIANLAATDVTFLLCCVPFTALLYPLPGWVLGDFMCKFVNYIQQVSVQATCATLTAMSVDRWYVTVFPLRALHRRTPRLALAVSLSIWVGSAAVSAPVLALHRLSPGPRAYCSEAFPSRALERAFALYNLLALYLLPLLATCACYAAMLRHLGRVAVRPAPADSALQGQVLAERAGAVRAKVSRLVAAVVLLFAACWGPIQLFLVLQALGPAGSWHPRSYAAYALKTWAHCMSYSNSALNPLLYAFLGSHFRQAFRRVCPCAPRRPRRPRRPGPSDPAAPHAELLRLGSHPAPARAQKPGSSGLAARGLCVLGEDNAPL
How it was run: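 CHO cells stably expressing human KISS1R seeded at 15,000 cells/well, cultured 24 h, then loaded with Fluo-4 Direct in HBSS with 4 mM probenecid and 0.1% BSA (30 min 37 °C, 30 min room temperature). Compounds from 10 µM DMSO stocks diluted in sample buffer and added. Fluorescence read for 2 min at 2 s intervals. Peak counts give agonist activity. EC50 expressed as ratio to metastin(45-54).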

KiSS-1 receptor [2] = target: T1, KiSS-1 receptor; test: Binding affinity to human KISS1R expressed in CHO cell membranes
KiSS-1 receptor [3] = target: KiSS-1 receptor (Rattus norvegicus, UniProt Q924U1); test: Binding affinity to rat KISS1R
Chain of KiSS-1 receptor (Rattus norvegicus, UniProt Q924U1) (Q924U1 whole entry): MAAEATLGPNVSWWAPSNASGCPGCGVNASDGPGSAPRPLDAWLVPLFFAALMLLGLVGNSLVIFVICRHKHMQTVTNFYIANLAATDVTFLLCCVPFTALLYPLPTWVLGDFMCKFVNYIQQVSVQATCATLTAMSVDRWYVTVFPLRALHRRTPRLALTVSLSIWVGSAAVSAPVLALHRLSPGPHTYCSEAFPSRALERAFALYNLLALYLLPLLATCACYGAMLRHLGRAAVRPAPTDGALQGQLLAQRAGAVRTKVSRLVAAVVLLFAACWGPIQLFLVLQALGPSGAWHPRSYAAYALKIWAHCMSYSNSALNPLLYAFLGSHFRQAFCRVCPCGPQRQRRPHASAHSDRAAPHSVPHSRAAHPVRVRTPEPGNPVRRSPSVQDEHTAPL

SMILES	fold change (FC) (KiSS-1 receptor [1])	pKi (KiSS-1 receptor [2])	pKi (KiSS-1 receptor [3])	further results
CNC(=N)NCCC[C@H](NC(=O)[C@H](CC(C)C)NC(=O)NNC(=O)[C@H](Cc1ccccc1)NC(=O)[C@H](CO)NC(=O)[C@H](CC(N)=O)NC(=O)[C@H](Cc1ccncc1)NC(=O)[C@@H](CC(N)=O)NC(=O)[C@@H](N)Cc1ccc(O)cc1)C(=O)N[C@@H](Cc1ccccc1)C(N)=O	2.7			
CNC(N)=NCCC[C@H](NC(=O)[C@H](CC(C)C)NC(=O)NNC(=O)[C@H](Cc1ccccc1)NC(=O)[C@H](CO)NC(=O)[C@H](CC(N)=O)NC(=O)[C@H](Cc1ccncc1)NC(=O)[C@H](CC(N)=O)NC(=O)[C@H](N)Cc1ccc(O)cc1)C(=O)N[C@@H](Cc1ccccc1)C(N)=O		9.92	9.92	
CNC(N)=NCCC[C@H](NC(=O)[C@H](CC(C)C)NC(=O)CNC(=O)[C@H](Cc1ccccc1)NC(=O)[C@H](CO)NC(=O)[C@H](CC(N)=O)NC(=O)[C@H](Cc1c[nH]c2ccccc12)NC(=O)[C@H](CC(N)=O)NC(=O)[C@H](N)Cc1ccc(O)cc1)C(=O)N[C@@H](Cc1ccccc1)C(N)=O				pKi (KiSS-1 receptor [2]; cho): 10.34
CNC(N)=NCCC[C@H](NC(=O)[C@H](CC(C)C)NC(=O)NNC(=O)[C@H](Cc1ccccc1)NC(=O)[C@H](CO)NC(=O)[C@H](CC(N)=O)NC(=O)[C@H](Cc1ccncc1)NC(=O)[C@@H](CC(N)=O)NC(=O)[C@H](N)Cc1ccc(O)cc1)C(=O)N[C@@H](Cc1ccccc1)C(N)=O		9.96	10.02	
CNC(N)=NCCC[C@H](NC(=O)[C@H](CC(C)C)NC(=O)NNC(=O)[C@H](Cc1ccccc1)NC(=O)[C@H](CO)NC(=O)[C@H](CC(N)=O)NC(=O)[C@H](Cc1c[nH]c2ccccc12)NC(=O)[C@@H](CO)NC(=O)[C@H](N)Cc1ccc(O)cc1)C(=O)N[C@@H](Cc1ccccc1)C(N)=O		10.07	10.03	
CNC(=N)NCCC[C@H](NC(=O)[C@H](CC(C)C)NC(=O)NNC(=O)[C@H](Cc1ccccc1)NC(=O)[C@H](CO)NC(=O)[C@H](CC(N)=O)NC(=O)[C@H](Cc1ccccc1)NC(=O)[C@@H](CC(N)=O)NC(=O)[C@H](N)Cc1ccc(O)cc1)C(=O)N[C@@H](Cc1ccccc1)C(N)=O (H-[dY][dN]FNSF[azaGly]L[Arg(Me)]F-NH2)	1.5			
CNC(=N)NCCC[C@H](NC(=O)[C@H](CC(C)C)NC(=O)NNC(=O)[C@H](Cc1ccccc1)NC(=O)[C@H](CO)NC(=O)[C@H](CC(N)=O)NC(=O)[C@H](CO)NC(=O)[C@H](N)Cc1ccc(O)cc1)C(=O)N[C@@H](Cc1ccccc1)C(N)=O (H-[dY]SNSF[azaGly]L[Arg(Me)]F-NH2)	61			
CNC(=N)NCCC[C@H](NC(=O)[C@H](CC(C)C)NC(=O)NNC(=O)[C@H](Cc1ccccc1)NC(=O)[C@H](CO)NC(=O)[C@H](CC(N)=O)NC(=O)[C@H](Cc1ccncc1)NC(=O)[C@@H](CC(N)=O)NC(=O)[C@H](N)Cc1ccc(O)cc1)C(=O)N[C@@H](Cc1ccccc1)C(N)=O	1.7			
CC(C)C[C@H](NC(=O)CNC(=O)[C@H](Cc1ccccc1)NC(=O)[C@H](CO)NC(=O)[C@H](CC(N)=O)NC(=O)[C@H](Cc1c[nH]c2ccccc12)NC(=O)[C@H](CC(N)=O)NC(=O)[C@@H](N)Cc1ccc(O)cc1)C(=O)N[C@@H](CCCNC(=N)N)C(=O)N[C@@H](Cc1ccccc1)C(N)=O [KISSPEPTIN-10]		10.41		
CNC(=N)NCCC[C@H](NC(=O)[C@H](CC(C)C)NC(=O)NNC(=O)[C@H](Cc1ccccc1)NC(=O)[C@H](CO)NC(=O)[C@H](CC(N)=O)NC(=O)[C@@H](NC(=O)[C@@H](CC(N)=O)NC(=O)[C@H](N)Cc1ccc(O)cc1)[C@@H](C)O)C(=O)N[C@@H](Cc1ccccc1)C(N)=O	7.3			
CNC(N)=NCCC[C@H](NC(=O)[C@H](CC(C)C)NC(=O)NNC(=O)[C@H](Cc1ccccc1)NC(=O)[C@H](CO)NC(=O)[C@H](CC(N)=O)NC(=O)[C@@H](Cc1ccncc1)NC(=O)[C@H](CC(N)=O)NC(=O)[C@H](N)Cc1ccc(O)cc1)C(=O)N[C@@H](Cc1ccccc1)C(N)=O		9.92	9.92	
CNC(N)=NCCC[C@H](NC(=O)[C@H](CC(C)C)NC(=O)NNC(=O)[C@H](Cc1ccccc1)NC(=O)[C@H](CO)NC(=O)[C@H](CC(N)=O)NC(=O)[C@H](Cc1ccncc1)NC(=O)[C@@H](CC(N)=O)NC(=O)[C@@H](N)Cc1ccc(O)cc1)C(=O)N[C@@H](Cc1ccccc1)C(N)=O		9.68	9.80	
CNC(N)=NCCC[C@H](NC(=O)[C@H](CC(C)C)NC(=O)NNC(=O)[C@H](Cc1ccccc1)NC(=O)[C@H](CO)NC(=O)[C@H](CC(N)=O)NC(=O)[C@H](Cc1ccccc1)NC(=O)[C@H](N)Cc1ccc(O)cc1)C(=O)N[C@@H](Cc1ccccc1)C(N)=O		10.07	9.82	
CNC(=N)NCCC[C@H](NC(=O)[C@H](CC(C)C)NC(=O)NNC(=O)[C@H](Cc1ccccc1)NC(=O)[C@H](CO)NC(=O)[C@H](CC(N)=O)NC(=O)[C@H](Cc1ccncc1)NC(=O)[C@H](CC(N)=O)NC(=O)[C@H](N)Cc1ccc(O)cc1)C(=O)N[C@@H](Cc1ccccc1)C(N)=O	5			
CNC(=N)NCCC[C@H](NC(=O)[C@H](CC(C)C)NC(=O)NNC(=O)[C@H](Cc1ccccc1)NC(=O)[C@H](CO)NC(=O)[C@H](CC(N)=O)NC(=O)[C@H](Cc1ccc2ccccc2c1)NC(=O)[C@H](N)Cc1ccc(O)cc1)C(=O)N[C@@H](Cc1ccccc1)C(N)=O (H-[dY][2Nal]NSF[azaGly]L[Arg(Me)]F-NH2)	6.4			
CNC(=N)NCCC[C@H](NC(=O)[C@H](CC(C)C)NC(=O)NNC(=O)[C@H](Cc1ccccc1)NC(=O)[C@H](CO)NC(=O)[C@H](CC(N)=O)NC(=O)[C@@H](Cc1ccncc1)NC(=O)[C@H](CC(N)=O)NC(=O)[C@H](N)Cc1ccc(O)cc1)C(=O)N[C@@H](Cc1ccccc1)C(N)=O	3.6			
CNC(N)=NCCC[C@H](NC(=O)[C@H](CC(C)C)NC(=O)NNC(=O)[C@H](Cc1ccccc1)NC(=O)[C@H](CO)NC(=O)[C@H](CC(N)=O)NC(=O)[C@H](CO)NC(=O)[C@H](N)Cc1ccc(O)cc1)C(=O)N[C@@H](Cc1ccccc1)C(N)=O (H-[dY]SNSF[azaGly]L[Arg(Me)]F-NH2)		9.68	9.52	
CNC(N)=NCCC[C@H](NC(=O)[C@H](CC(C)C)NC(=O)NNC(=O)[C@H](Cc1ccccc1)NC(=O)[C@H](CO)NC(=O)[C@H](CC(N)=O)NC(=O)[C@@H](Cc1c[nH]c2ccccc12)NC(=O)[C@H](CC(N)=O)NC(=O)[C@H](N)Cc1ccc(O)cc1)C(=O)N[C@@H](Cc1ccccc1)C(N)=O		10.11		

More lines, main results first:

fold change (FC) (KiSS-1 receptor [1])	pKi (KiSS-1 receptor [2])	pKi (KiSS-1 receptor [3])	SMILES	further results
3.7			CNC(=N)NCCC[C@H](NC(=O)[C@H](CC(C)C)NC(=O)NNC(=O)[C@H](Cc1ccccc1)NC(=O)[C@H](CO)NC(=O)[C@H](CC(N)=O)NC(=O)[C@H](Cc1c[nH]c2ccccc12)NC(=O)[C@@H](CO)NC(=O)[C@H](N)Cc1ccc(O)cc1)C(=O)N[C@@H](Cc1ccccc1)C(N)=O	
	9.70	9.55	CNC(N)=NCCC[C@H](NC(=O)[C@H](CC(C)C)NC(=O)NNC(=O)[C@H](Cc1ccccc1)NC(=O)[C@H](CO)NC(=O)[C@H](CC(N)=O)NC(=O)[C@H](Cc1ccccc1)NC(=O)[C@H](N)Cc1cccnc1)C(=O)N[C@@H](Cc1ccccc1)C(N)=O	
2.8			CNC(=N)NCCC[C@H](NC(=O)[C@H](CC(C)C)NC(=O)NNC(=O)[C@H](Cc1ccccc1)NC(=O)[C@H](CO)NC(=O)[C@H](CC(N)=O)NC(=O)[C@H](Cc1c[nH]c2ccccc12)NC(=O)[C@H](CC(N)=O)NC(=O)[C@H](N)Cc1ccc(O)cc1)C(=O)N[C@@H](Cc1ccccc1)C(N)=O	
8.6			CNC(=N)NCCC[C@H](NC(=O)[C@H](CC(C)C)NC(=O)NNC(=O)[C@H](Cc1ccccc1)NC(=O)[C@H](CO)NC(=O)[C@H](CC(N)=O)NC(=O)[C@@H](Cc1c[nH]c2ccccc12)NC(=O)[C@@H](CC(N)=O)NC(=O)[C@H](N)Cc1ccc(O)cc1)C(=O)N[C@@H](Cc1ccccc1)C(N)=O	
7.7			CNC(=N)NCCC[C@H](NC(=O)[C@H](CC(C)C)NC(=O)NNC(=O)[C@H](Cc1ccccc1)NC(=O)[C@H](CO)NC(=O)[C@H](CC(N)=O)NC(=O)[C@H](Cc1ccccc1)NC(=O)[C@H](N)Cc1ccc(O)cc1)C(=O)N[C@@H](Cc1ccccc1)C(N)=O	
5.8			CNC(=N)NCCC[C@H](NC(=O)[C@H](CC(C)C)NC(=O)NNC(=O)[C@H](Cc1ccccc1)NC(=O)[C@H](CO)NC(=O)[C@H](CC(N)=O)NC(=O)[C@H](Cc1ccccc1)NC(=O)[C@H](N)Cc1cccnc1)C(=O)N[C@@H](Cc1ccccc1)C(N)=O	
	9.96	9.89	CNC(N)=NCCC[C@H](NC(=O)[C@H](CC(C)C)NC(=O)NNC(=O)[C@H](Cc1ccccc1)NC(=O)[C@H](CO)NC(=O)[C@H](CC(N)=O)NC(=O)[C@H](Cc1c[nH]c2ccccc12)NC(=O)[C@H](N)Cc1cccnc1)C(=O)N[C@@H](Cc1ccccc1)C(N)=O	
2.6	10.21		CNC(=N)NCCC[C@H](NC(=O)[C@H](CC(C)C)NC(=O)NNC(=O)[C@H](Cc1ccccc1)NC(=O)[C@H](CO)NC(=O)[C@H](CC(N)=O)NC(=O)[C@H](Cc1c[nH]c2ccccc12)NC(=O)[C@@H](CC(N)=O)NC(=O)[C@H](N)Cc1ccc(O)cc1)C(=O)N[C@@H](Cc1ccccc1)C(N)=O	
3.7			CNC(=N)NCCC[C@H](NC(=O)[C@H](CC(C)C)NC(=O)NNC(=O)[C@H](Cc1ccccc1)NC(=O)[C@H](CO)NC(=O)[C@H](CC(N)=O)NC(=O)[C@@H](Cc1c[nH]c2ccccc12)NC(=O)[C@H](CC(N)=O)NC(=O)[C@H](N)Cc1ccc(O)cc1)C(=O)N[C@@H](Cc1ccccc1)C(N)=O	
1.7	10.35		CC(C)C[C@H](NC(=O)NNC(=O)[C@H](Cc1ccccc1)NC(=O)[C@H](CO)NC(=O)[C@H](CC(N)=O)NC(=O)[C@H](Cc1c[nH]c2ccccc12)NC(=O)[C@H](CC(N)=O)NC(=O)[C@@H](N)Cc1ccc(O)cc1)C(=O)N[C@@H](CCCNC(=N)N)C(=O)N[C@@H](Cc1ccccc1)C(N)=O	
8.7			CNC(=N)NCCC[C@H](NC(=O)[C@H](CC(C)C)NC(=O)NNC(=O)[C@H](Cc1ccccc1)NC(=O)[C@H](CO)NC(=O)[C@H](CC(N)=O)NC(=O)[C@H](Cc1c[nH]c2ccccc12)NC(=O)[C@H](N)Cc1cccnc1)C(=O)N[C@@H](Cc1ccccc1)C(N)=O	
